As a reminder, the pEC50 is the negative decadic logarithm of the EC50, by convention in mol/L.

Data set [1] concerns Trypanosoma brucei rhodesiense. The data set can be described thus: Antitrypanosomal activity against bloodstream form of Trypanosoma brucei rhodesiense EATRO3 after 72 hrs by alamar blue assay. Format: functional, organism-based. Particulars: EATRO3, 72 h. The method, boiled down: (§1)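 Bloodstream-form parasites were grown in HMI-9 with 20% heat-inactivated FBS at 37 °C and 5% CO2. They were seeded at 2 × 10^3 cells/ml (T. b. rhodesiense EATRO3) or 2 × 10^4 cells/ml (T. b. gambiense ELIANE) and exposed to a compound dilution series for 72 h. Untreated cells with matching DMSO served as controls. Alamar Blue fluorescence was read at ex 550/em 590 nm, and EC50 was derived from it.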
Background: The colour change of resazurin is a common sign of viable cells or microbes.

A short description of data set [2]: Selectivity index, ratio of CC50 for african green monkey Vero cells to EC50 for Trypanosoma brucei rhodesiense EATRO3. Type of data set: toxicity, cell-based. The settings on record: read-out: Ratio CC50/EC50. Put shortly: (§2)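 Vero cells were grown in DMEM with 10% heat-inactivated FBS and seeded at 5 × 10^4 cells/ml. They were exposed to 4–35 (units as printed unclear) compound concentrations for 72 h at 37 °C and 5% CO2. CC50 came from Alamar Blue fluorescence (ex 550/em 590 nm). SI = CC50 (Vero) / EC50 (parasite, 72 h Alamar Blue assay).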

Data set [3] can be described thus: Selectivity index, ratio of CC50 for african green monkey Vero cells to EC50 for Trypanosoma brucei gambiense ELIANE. Type of data set: toxicity, cell-based. Particulars: read-out: Ratio CC50/EC50. Put shortly:
as §2

Data set [4] concerns Trypanosoma brucei gambiense. The data set can be described thus: Antitrypanosomal activity against bloodstream form of Trypanosoma brucei gambiense ELIANE after 72 hrs by alamar blue assay. Type of data set: functional, organism-based. Put shortly: as §1
The test system of data set [5] is Trypanosoma brucei rhodesiense. As to the kind of experiment: Antitrypanosomal activity against bloodstream form of Trypanosoma brucei rhodesiense EATRO3 assessed as alteration of flagellar pocket at […] after 24 hrs by microscopic analysis. Type of data set: functional, organism-based. The method, boiled down:
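Live bloodstream-form T. b. rhodesiense EATRO3, cultured in HMI-9 with 20% heat-inactivated FBS at 37 °C and 5% CO2, were treated for 24 h. Flagellar pocket morphology was imaged with Nomarski optics and compared against untreated parasites.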

pEC50: −log10 of the molar value. Calls of active or inactive are those of the source. The calls are words filed in the database; no cut-off is given here. A value given as a limit tells only on which side of the number the result lay.

Turning to `N=C(N)c1ccc(OCCCCCOc2ccc(C(=N)N)cc2)cc1`, the pEC50 in data set [1] was 8.43.

Regarding `CCCCCCCCCCCCCCC(O)CN(CC)CC` (racemic), in data set [2], the selectivity ratio turned out to be 19.9. In addition, the pEC50 in data set [1] was 5.70. `CCCCCCCCCCCCCCC(N)CO` (racemic) gave a pEC50 in data set [1] of less than 5.60.

For the compound `CCCCCCCCCCCCCCC(O)CNC(C)C` (racemic), the selectivity ratio in data set [3] was determined as 35.8; in data set [2], 27.1. Besides, the pEC50 in data set [4] was 6.48; in data set [1] it was 6.36. Also, the result in data set [5] was Active. For `CCCCCCCCCCCCCCC(CO)NC(=O)CCCC(=O)O` (racemic), the negative logarithm of the EC50 (pEC50) in data set [1] was less than 5.60. In turn, `CCCCCCCCCCCCCCC(O)CNC1CCCCC1` (racemic) gave a pEC50 in data set [1] of 6.10.

For the compound `CCCCCCCCCCCCCCC(O)CNCCCCCC` (racemic), the negative logarithm of the EC50 (pEC50) in data set [1] was less than 5.60. Consider `CCCCCCCCCCCCCCC(CNCC)NC(=O)OC(C)(C)C` (racemic), for which the selectivity ratio in data set [2] was found to be 38.8. In data set [1], this compound had a pEC50 of 6.15. In data set [1], `CCCCCCCCCCCCCCC(CO)N(CC)CC` (racemic) showed a pEC50 of 6.14. Compound `CCCCCCCCCCCCCCC(COCc1ccccc1)NC(=O)CCC(=O)O` (racemic) showed a negative-log EC50 (pEC50) in data set [1] of less than 5.60. Still for that read-out and setting: to `Cc1ccc(C(=O)Nc2ccc(S(=O)(=O)O)c3cc(S(=O)(=O)O)cc(S(=O)(=O)O)c23)cc1NC(=O)c1cccc(NC(=O)Nc2cccc(C(=O)Nc3cc(C(=O)Nc4ccc(S(=O)(=O)O)c5cc(S(=O)(=O)O)cc(S(=O)(=O)O)c45)ccc3C)c2)c1` [SURAMIN] belongs 6.73.

In the case of `CCCCCCCCCCCCCCC(CO)NCCCC` (racemic), the negative logarithm of the EC50 (pEC50) in data set [1] was 6.09. Same read-out and setting: in the case of `CCCCCCCCCCCCCCC(CNC(=O)CCC(=O)O)NC(=O)OC(C)(C)C` (racemic) it was less than 5.60. Same read-out and setting: to `CCCCCCCCCCCCCCC(CNCCCCCC)NC(=O)OC(C)(C)C` (racemic) belongs less than 5.60; to `CCCCCCCCCCCCCCC(O)CN1CCN(CCCC)CC1` (racemic), 5.75; to `CCCCCCCCCCCCCCC(O)CN1CCOCC1` (racemic), less than 5.60. As for `CCCCCCCCCCCCCCCCC(CO)NCC` (racemic), the selectivity ratio came to 35.9 in data set [3] and 27.7 in data set [2]. In addition, the negative-log EC50 (pEC50) in data set [4] was 6.35; in data set [1] it was 6.23. In data set [5], the result was Active. Turning to `CCCCCCCCCCCCCCC(O)CN1CCN(C)CC1` (racemic), the values for the selectivity ratio in data set [3] and in data set [2] were 28.8 and 23.7, respectively. The pEC50 in data set [4] was 6.37; in data set [1], 6.28. For the same compound, in data set [5], the result was Active. Take `CCCCCCCCCCCCCCC(N)CNCC(=O)O` (racemic): the negative-log EC50 (pEC50) in data set [1] is less than 5.60. With `CCCCCCCCCCCCCCC(CO)NCC` (racemic), the selectivity ratio in data set [2] was found to be 39.1. Also, the pEC50 in data set [1] was 5.94. The like results for `CCCCCCCCCCCCCCC(CN)NC(=O)OC(C)(C)C` (racemic) were, in that order, 17 and 6.02. In data set [1], `CCCCCCCCCCC(CO)NCC` (racemic) showed a pEC50 of 5.96.

Source of the values: ChEMBL document CHEMBL1944526, “Diamine and aminoalcohol derivatives active against Trypanosoma brucei” (Bioorg Med Chem Lett, 2012).
